Article PMC4136711 (Journal of Medicinal Chemistry, 2014)

How the values were obtained:
L3MBTL1 = L3MBTL1 (Homo sapiens, UniProt Q9Y468); details: methyllysine reader protein
PRC2 complex = PRC2 complex (Homo sapiens, UniProt Q15910); assay: Selectivity assay; assay type: biochemical; details: read-out: estimated IC50 PRC2
Procedure, shortened: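 Tritium-labelled methyl transfer from 3H-SAM to peptide substrate, with substrates near their Km values for the enzyme. Test compound ranged from 100 nM to 100 μM. Reactions were quenched with 7.5 M guanidine hydrochloride, diluted in 20 mM Tris pH 8.0, and captured on FlashPlates for 1 h before counting CPM. The no-compound signal defined 100% activity and the no-enzyme signal defined 0%.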

SETD8 = target: T1, SETD8 (Homo sapiens, UniProt Q9NQR1); assay type: binding
T1 sequence (Q9NQR1 257-378 limits assumed): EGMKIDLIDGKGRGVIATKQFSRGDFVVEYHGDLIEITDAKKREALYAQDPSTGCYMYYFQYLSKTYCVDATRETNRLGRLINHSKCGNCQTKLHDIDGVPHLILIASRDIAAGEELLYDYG

Chain of L3MBTL1 (Q9Y468 whole entry, species assumed): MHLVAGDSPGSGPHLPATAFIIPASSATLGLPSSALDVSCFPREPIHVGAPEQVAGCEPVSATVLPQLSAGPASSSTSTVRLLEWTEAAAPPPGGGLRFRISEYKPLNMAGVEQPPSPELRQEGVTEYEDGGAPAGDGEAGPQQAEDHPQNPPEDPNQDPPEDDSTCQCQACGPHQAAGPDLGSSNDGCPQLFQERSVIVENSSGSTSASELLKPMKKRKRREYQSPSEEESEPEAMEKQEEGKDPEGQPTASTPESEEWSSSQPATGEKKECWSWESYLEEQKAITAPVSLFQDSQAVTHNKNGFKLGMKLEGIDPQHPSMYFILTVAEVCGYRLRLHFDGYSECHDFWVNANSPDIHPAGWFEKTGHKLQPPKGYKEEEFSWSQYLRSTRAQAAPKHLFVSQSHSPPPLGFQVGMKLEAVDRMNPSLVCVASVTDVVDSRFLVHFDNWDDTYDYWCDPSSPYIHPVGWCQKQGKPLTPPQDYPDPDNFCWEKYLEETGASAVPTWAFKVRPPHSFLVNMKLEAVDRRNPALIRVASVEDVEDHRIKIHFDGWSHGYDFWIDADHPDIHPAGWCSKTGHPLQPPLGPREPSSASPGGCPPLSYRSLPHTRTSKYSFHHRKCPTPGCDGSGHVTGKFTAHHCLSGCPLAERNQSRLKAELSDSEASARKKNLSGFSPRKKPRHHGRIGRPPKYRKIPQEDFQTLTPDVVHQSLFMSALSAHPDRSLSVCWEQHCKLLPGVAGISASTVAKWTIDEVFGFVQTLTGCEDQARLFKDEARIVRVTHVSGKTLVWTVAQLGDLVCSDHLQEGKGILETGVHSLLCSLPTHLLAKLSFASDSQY
Chain of PRC2 complex (Q15910 whole entry): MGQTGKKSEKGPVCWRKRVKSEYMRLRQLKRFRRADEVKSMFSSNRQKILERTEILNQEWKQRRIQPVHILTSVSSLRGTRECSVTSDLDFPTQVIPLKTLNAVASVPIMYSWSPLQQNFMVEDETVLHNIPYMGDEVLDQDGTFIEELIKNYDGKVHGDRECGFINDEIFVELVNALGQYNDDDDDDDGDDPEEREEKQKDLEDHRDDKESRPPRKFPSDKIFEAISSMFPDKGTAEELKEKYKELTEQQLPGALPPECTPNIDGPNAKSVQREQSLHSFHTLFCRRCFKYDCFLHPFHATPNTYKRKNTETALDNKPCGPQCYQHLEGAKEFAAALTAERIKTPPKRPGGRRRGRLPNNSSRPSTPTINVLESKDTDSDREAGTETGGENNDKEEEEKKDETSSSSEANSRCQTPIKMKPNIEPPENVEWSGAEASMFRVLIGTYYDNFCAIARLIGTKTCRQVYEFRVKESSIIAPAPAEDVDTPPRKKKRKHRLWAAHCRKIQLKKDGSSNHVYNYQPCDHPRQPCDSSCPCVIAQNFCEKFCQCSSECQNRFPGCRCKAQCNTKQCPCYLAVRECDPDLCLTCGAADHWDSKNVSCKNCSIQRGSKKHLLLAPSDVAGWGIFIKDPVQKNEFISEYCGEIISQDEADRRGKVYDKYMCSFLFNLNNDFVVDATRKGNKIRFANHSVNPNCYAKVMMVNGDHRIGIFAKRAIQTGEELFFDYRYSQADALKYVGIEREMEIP
Chain of PRC2 complex (O75530 whole entry partner): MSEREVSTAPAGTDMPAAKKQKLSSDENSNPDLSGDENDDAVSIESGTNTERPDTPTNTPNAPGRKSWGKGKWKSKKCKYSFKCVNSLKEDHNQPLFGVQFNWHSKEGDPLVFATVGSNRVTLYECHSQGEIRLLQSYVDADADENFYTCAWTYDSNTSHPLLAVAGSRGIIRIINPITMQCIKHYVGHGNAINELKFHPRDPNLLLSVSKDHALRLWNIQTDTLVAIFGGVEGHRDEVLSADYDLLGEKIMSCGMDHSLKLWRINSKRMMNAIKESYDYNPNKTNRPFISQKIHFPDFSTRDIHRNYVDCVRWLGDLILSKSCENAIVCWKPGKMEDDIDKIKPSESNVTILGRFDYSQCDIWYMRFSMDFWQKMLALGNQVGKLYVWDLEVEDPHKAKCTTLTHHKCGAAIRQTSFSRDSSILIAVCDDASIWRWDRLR
Chain of PRC2 complex (Q15022 whole entry partner): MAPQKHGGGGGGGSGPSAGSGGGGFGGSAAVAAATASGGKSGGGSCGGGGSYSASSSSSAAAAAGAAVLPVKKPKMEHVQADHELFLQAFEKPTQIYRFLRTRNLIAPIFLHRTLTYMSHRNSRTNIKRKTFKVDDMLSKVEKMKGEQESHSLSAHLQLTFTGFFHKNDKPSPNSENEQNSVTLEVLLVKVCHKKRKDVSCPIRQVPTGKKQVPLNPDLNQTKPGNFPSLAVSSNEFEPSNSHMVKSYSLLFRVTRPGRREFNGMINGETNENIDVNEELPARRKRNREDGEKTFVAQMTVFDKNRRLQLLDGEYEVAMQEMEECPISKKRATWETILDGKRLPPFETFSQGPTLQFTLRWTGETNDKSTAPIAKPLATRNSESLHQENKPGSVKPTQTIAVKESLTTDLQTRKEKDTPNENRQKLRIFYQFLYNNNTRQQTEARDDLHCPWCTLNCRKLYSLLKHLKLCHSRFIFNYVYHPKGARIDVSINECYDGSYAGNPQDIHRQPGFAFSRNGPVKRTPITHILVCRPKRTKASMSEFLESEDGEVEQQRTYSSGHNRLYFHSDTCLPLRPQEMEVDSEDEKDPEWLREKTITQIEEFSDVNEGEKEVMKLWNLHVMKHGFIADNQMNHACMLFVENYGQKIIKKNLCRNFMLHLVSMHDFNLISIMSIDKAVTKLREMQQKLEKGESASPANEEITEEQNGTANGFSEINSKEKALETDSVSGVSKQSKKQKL

Row | Activity for L3MBTL1 (L3MBTL1) | potency estimated from few doses (PRC2 complex) [µM] | Displacement of FITC-labeled H4K20me peptide (FP), in words (SETD8) | Compound
1 | no appreciable activity | > 50 |  | COc1cc2nc(N3CCCC3)nc(NCCCCCN3CCCC3)c2cc1OC [Compound 1, 6,7-Dimethoxy-2-(pyrrolidin-1-yl)-N-(5-(pyrrolidin-1-yl)pentyl)quinazolin-4-amine]
2 |  |  | did not displace the peptide | COc1cc2nc(N3CCCC3)nc(N(C)CCCCCN3CCCC3)c2cc1OC [Compound 14, 6,7-Dimethoxy-N-methyl-2-(pyrrolidin-1-yl)-N-(5-(pyrrolidin-1-yl)pentyl)quinazolin-4-amine]
